Reference: ChEMBL document CHEMBL1123472, “Long-acting dihydropyridine calcium antagonists. 1. 2-Alkoxymethyl derivatives incorporating basic substituents” (J Med Chem, 1986)

How the values were obtained:
Cavia porcellus = species on record: Cavia porcellus; experiment: Negative inotropy measured as the concentration required to depress contraction in the isolated Langendorff-perfused guinea pig heart by 25%; assay type: functional
Method in brief: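 Hearts from male guinea pigs were Langendorff-perfused with Krebs-Henseleit solution at 37 °C. Force and rate of contraction were measured with a force transducer attached to the apex.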

[1] = In vitro calcium antagonist activity was assessed against calcium induced constriction of potassium-depolarized rat aorta; assay type: functional, tissue-based
Method in brief: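 Spirally cut rat aortic strips, one end fixed and the other on a force transducer, in modified Krebs-Henseleit with 45 mM K⁺ and no calcium. CaCl2 is added to a final 2 mM Ca²⁺ and the contraction tension is recorded. After draining, refilling and 45 min, the challenge is repeated with the compound in the saline. The concentration giving 50% reduction of the response is recorded.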

Rattus norvegicus = species on record: Rattus norvegicus; experiment: In vitro calcium antagonist activity was assessed against calcium induced constriction of potassium -depolarized rat aorta by 50%
Canis familiaris [2] = experiment: Percent decrease in coronary vascular resistance in dogs after intravenous dosage of 1500 ug/kg compound; assay type: functional, Canis lupus familiaris
Method in brief: (§1)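 Given intravenously to instrumented, anesthetized dogs. Coronary blood flow was measured by hydrogen clearance. Coronary vascular resistance was derived as arterial blood pressure divided by coronary flow.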

Canis familiaris [3] = experiment: Percent decrease in coronary vascular resistance in dogs after intravenous dosage of 450 ug/kg compound; assay type: functional, Canis lupus familiaris; method in brief: as §1
Canis familiaris [4] = experiment: Percent decrease in coronary vascular resistance in dogs after intravenous dosage of 150 ug/kg compound
[5] = Compound was tested for the plasma half life in dogs; assay type: functional
[6] = Compound was tested for the volume of distribution in dogs; assay type: functional, organism-based

SMILES	-Log IC25 (Cavia porcellus)	-Log IC50 [1]	further results
CCO/C(O)=C1\C(COCCN(C)C)=NC(C)=C(C(=O)OC)C1c1ccccc1C(F)(F)F (stereo not given)	7.6	7.4	
CCO/C(O)=C1\C(COCCN2CCN(C(C)C)CC2)=NC(C)=C(C(=O)OC)C1c1ccccc1Cl (stereo not given)	8	8.2	
CCO/C(O)=C1\C(COCCN(C)C)=NC(C)=C(C(=O)OC)C1c1ccncc1 (stereo not given)	6	6.1	
CCO/C(O)=C1\C(COCCCN(C)C)=NC(C)=C(C(=O)OC)C1c1ccccc1Cl (stereo not given)	8.6	8.6	
CCO/C(O)=C1\C(COCCN2CCN(C)CC2)=NC(C)=C(C(=O)OC)C1c1ccccc1Cl (stereo not given)	7.9	8	
CCO/C(O)=C1\C(COCCN(C)C)=NC(C)=C(C(=O)OC)C1c1cccc2ccccc12 (stereo not given)	7.7	7.1	
CCO/C(O)=C1\C(COCCN(C)C)=NC(C)=C(C(=O)OC)C1c1cccs1 (stereo not given)	6.6	6.9	
CCOC(=O)C1=C(COCCN)NC(C)=C(C(=O)OC)C1c1ccccc1Cl (stereo in doubt; 19) [AMLODIPINE]		5.8	
CCO/C(O)=C1\C(COCCN2CCN(Cc3ccc(Cl)cc3)CC2)=NC(C)=C(C(=O)OC)C1c1ccccc1Cl (stereo not given)	7.4	8	
CCO/C(O)=C1\C(COCCN2CCN(c3ccc(F)cc3)CC2)=NC(C)=C(C(=O)OC)C1c1ccccc1Cl (stereo not given)	7.3	7.9	
COC(=O)C1=C(C)NC(C)=C(C(=O)OC)C1c1ccccc1[N+](=O)[O-] [NIFEDIPINE]	7.5		IC50 (Rattus norvegicus): 3.98 nM
CCO/C(O)=C1\C(COCCCN2CCN(C)CC2)=NC(C)=C(C(=O)OC)C1c1ccccc1Cl (stereo not given)	8.2	8.4	
CCO/C(O)=C1\C(COCCN)=NC(C)=C(C(=O)OC)C1c1ccccc1F (stereo not given)	6.6	7.8	
CCO/C(O)=C1\C(COCCNC)=NC(C)=C(C(=O)OC)C1c1ccccc1OC (stereo not given)	7.1	7.2	
CCO/C(O)=C1\C(COCCN)=NC(C)=C(C(=O)OC)C1c1cccc(Cl)c1 (stereo not given)	6.6	7.9	
CCO/C(O)=C1\C(COCCN2CCOCC2)=NC(C)=C(C(=O)OC)C1c1ccccc1Cl (stereo not given)	7.5	7.8	
CCOC(=O)C1=C(COCCN)NC(C)=C(C(=O)OC)C1c1ccccc1Cl (stereo in doubt; 17) [AMLODIPINE]		8.1	Decrease (Canis familiaris [2]): 76.9%; Decrease (Canis familiaris [3]): 69.5%; Decrease (Canis familiaris [4]): 35.4%

SMILES	-Log IC25 (Cavia porcellus)	-Log IC50 [1]	further results
CCO/C(O)=C1\C(COCCN2CCC(N(C)C)CC2)=NC(C)=C(C(=O)OC)C1c1ccccc1Cl (stereo not given)	7.1	6.4	
CCOC(=O)C1=C(COCCN)NC(C)=C(C(=O)OC)C1c1ccccc1Cl (stereo in doubt; 18) [AMLODIPINE]		8.7	
CCO/C(O)=C1\C(COCCN)=NC(C)=C(C(=O)OC)C1c1cccc(C(F)(F)F)c1Cl (stereo not given)	7.3	8.5	Decrease (Canis familiaris [2]): 81.7%; Decrease (Canis familiaris [3]): 75.7%; Decrease (Canis familiaris [4]): 52.6%
CCO/C(O)=C1\C(COCCN(C)C)=NC(C)=C(C(=O)OC)C1c1cccc([N+](=O)[O-])c1 (stereo not given)	7.1	8	
CCO/C(O)=C1\C(COCCN(C)C)=NC(C)=C(C(=O)OC)C1c1ccccc1Cl (stereo not given)	7.5	8.1	Decrease (Canis familiaris [2]): 74.7%; Decrease (Canis familiaris [3]): 68.9%; Decrease (Canis familiaris [4]): 64.8%
CCO/C(O)=C1\C(COCCN2CCN(CCN(CC)CC)CC2)=NC(C)=C(C(=O)OC)C1c1ccccc1Cl (stereo not given)	7.1	6	
CCO/C(O)=C1\C(COCCNC)=NC(C)=C(C(=O)OC)C1c1ccccc1C (stereo not given)	7.2	7.2	
CCO/C(O)=C1\C(COCCN2CCNCC2)=NC(C)=C(C(=O)OC)C1c1ccccc1Cl (stereo not given)	7.4	6.8	
CCO/C(O)=C1\C(COCCNC)=NC(C)=C(C(=O)OC)C1c1ccccc1Cl (stereo not given)	7.5	8.5	Decrease (Canis familiaris [2]): 78.6%; Decrease (Canis familiaris [3]): 73.8%; Decrease (Canis familiaris [4]): 46.2%
CCO/C(O)=C1\C(COCCN(C)Cc2ccccc2)=NC(C)=C(C(=O)OC)C1c1ccccc1Cl (stereo not given)	7.3	7.4	
CCO/C(O)=C1\C(COCCN2CCCC2)=NC(C)=C(C(=O)OC)C1c1ccccc1Cl (stereo not given)	7.7	7.9	
CCO/C(O)=C1\C(COCCNC)=NC(C)=C(C(=O)OC)C1c1c(F)cccc1Cl (stereo not given)	7.6	7.9	
COC(=O)C1=C(C)NC(C)=C(C(=O)OCCN(C)Cc2ccccc2)C1c1cccc([N+](=O)[O-])c1 (stereo not given)			Plasma half life [5]: 17 h; Vd [6]: 3.5 L/kg
CCO/C(O)=C1\C(COCCN)=NC(C)=C(C(=O)OC)C1c1ccc(Cl)cc1 (stereo not given)	6	6	
CCO/C(O)=C1\C(COCCN)=NC(C)=C(C(=O)OC)C1c1ccccc1 (stereo not given)	6.2	6.8	
CCO/C(O)=C1\C(COCCN)=NC(C)=C(C(=O)OC)C1c1cccc(Cl)c1Cl (stereo not given)	6.6	7.9	
